pIC50: −log10 of the molar value.
Assays:
Format in all cases: functional
[1] = organism: Rattus norvegicus; experiment: In vitro inhibitory concentration that relaxed KCL induced contraction in rat detrusor strip by 50%
[2] = test system: Rattus norvegicus; experiment: Compound was evaluated in vivo for the effective dose that cause a 50% reduction in frequency of spontaneous bladder contraction in the rat hypertrophied model after oral administration
Summary of the method: (§1)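 Female Sprague-Dawley rats (190-210 g) given partial proximal urethral ligation (4-0 silk over 1 mm rod) under isoflurane; bladder catheter, cystometry in metabolic cages after overnight saline perfusion (2 mL/h), saline infusion 20 mL/h. Oral dosing in PEG-200 2 h after first cystometry, repeat ~1 h post-dose; % change in contraction frequency from pre-drug; ED50 from dose-response.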

[3] = test system: Rattus norvegicus; experiment: The percent change in the frequency of spontaneous bladder contractions after oral administration of a dose of 3 mg/kg in rat hypertrophic bladder model; summary of the method: as §1
[4] = test system: Rattus norvegicus; experiment: The percent change in BP was determined after oral administration of a dose of 10 mg/kg in rat hypertrophied model
[5] = test system: Rattus norvegicus; experiment: Compound was evaluated in vivo for the effective dose that cause a 20% drop in MAP normotensive rat after oral administration
[6] = Selectivity ratio of MAP ED20/bladder ED50
Summary of the method: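 Ratio of oral MAP ED20 in normotensive rats to oral ED50 for 50% fall in spontaneous bladder contraction frequency in rat hypertrophied unstable-bladder model.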

| Compound | pIC50 [1] | further results |
| --- | --- | --- |
| CCC(C)(C)/N=c1\c(O)c(O)\c1=N/Cc1ccc(C#N)cc1Cl | 6.89 | – |
| Cc1cc(Br)cc(C)c1C/N=c1\c(O)c(O)\c1=N/C(C)(C)C | 6.54 | – |
| Cc1cc(Cl)cc(Cl)c1C/N=c1\c(O)c(O)\c1=N/C(C)(C)C | 6.66 | – |
| CC(C)(C)/N=c1\c(O)c(O)\c1=N/Cc1c(Cl)cccc1Cl | 5.96 | – |
| CCc1cc(C#N)ccc1C/N=c1\c(O)c(O)\c1=N/[C@H](C)C(C)(C)C | 5.70 | – |
| CC(/N=c1\c(O)c(O)\c1=N/Cc1ccc(Cl)cc1Cl)C(C)(C)C (stereo not drawn) | 6.47 | – |
| CC(C)(C)/N=c1\c(O)c(O)\c1=N/Cc1ccc(C#N)cc1Cl | 6.85 | ED50 [2]: 3 mg/kg |
| CCc1cc(C#N)ccc1C/N=c1\c(O)c(O)\c1=N/C(C)(C)C | 6.62 | – |
| CCC(C)(C)/N=c1\c(O)c(O)\c1=N/Cc1c(C)cc(Br)cc1C | 5.92 | – |
| CCC(C)(C)/N=c1\c(O)c(O)\c1=N/Cc1ccc(F)c(F)c1 | 5.80 | – |
| CCC(C)(C)/N=c1\c(O)c(O)\c1=N/Cc1ccc(SC)cc1 | 5.25 | – |
| CC(C)(C)/N=c1\c(O)c(O)\c1=N/Cc1cc(F)ccc1F | 5.41 | – |
| CCC(C)(C)/N=c1\c(O)c(O)\c1=N/Cc1c(C)cc(C)cc1Cl | 6.70 | – |
| CCC(C)(C)/N=c1\c(O)c(O)\c1=N/Cc1ccc(F)cc1F | 6.66 | – |
| CCC(C)(C)/N=c1\c(O)c(O)\c1=N/Cc1ccc(F)cc1Cl | 5.82 | – |
| Cc1cc(C#N)cc(Cl)c1C/N=c1\c(O)c(O)\c1=N/C(C)C(C)(C)C (stereo not drawn) | 5.72 | – |
| N#Cc1ccc(CNc2c(NCc3ccc(C#N)cc3)c(=O)c2=O)cc1 | < 4.52 | – |
| CCC(C)(C)/N=c1\c(O)c(O)\c1=N/Cc1cc(F)cc(F)c1 | 6.12 | – |
| CCc1cc(C/N=c2\c(O)c(O)\c2=N/C(C)(C)C)ccc1C#N | 5.21 | – |
| CC(C)(C)/N=c1\c(O)c(O)\c1=N/Cc1ccccc1 | 5.47 | – |
| CCCC/N=c1\c(O)c(O)\c1=N/Cc1ccc(C#N)cc1 | < 4.52 | – |
| CC(/N=c1\c(O)c(O)\c1=N/CCc1ccc(C#N)cc1)C(C)(C)C (stereo not drawn) | < 4.52 | – |
| CCC/N=c1\c(O)c(O)\c1=N/Cc1ccc(C#N)cc1 | 4.66 | – |
| CCc1cc(C#N)ccc1C/N=c1\c(O)c(O)\c1=N/C(C)(C)CC | 6.96 | – |
| CC(C)(C)/N=c1\c(O)c(O)\c1=N/Cc1ccccc1F | 5.68 | – |
| CC(C)(C)/N=c1\c(O)c(O)\c1=N/Cc1ccc(Cl)cc1 | 5.77 | – |

| Compound | pIC50 [1] | further results |
| --- | --- | --- |
| CCC(C)(C)/N=c1\c(O)c(O)\c1=N/Cc1c(Cl)cccc1Cl | 6.55 | – |
| CCC(C)(C)/N=c1\c(O)c(O)\c1=N/Cc1c(C)cccc1Cl | 5.36 | – |
| CC(C)(C)/N=c1\c(O)c(O)\c1=N/CCc1ccc(C#N)cc1 | < 4.52 | – |
| CC(C)C/N=c1\c(O)c(O)\c1=N/Cc1ccc(C#N)cc1 | 4.99 | – |
| CCCC(=O)N(Cc1ccc(C#N)cc1)c1c(NC(C)C(C)(C)C)c(=O)c1=O (stereo not drawn) | 4.91 | ED50 [2]: 8 mg/kg |
| CCC(C)(C)/N=c1\c(O)c(O)\c1=N/Cc1ccc(C)cc1C | 6.28 | – |
| CCC(C)(C)/N=c1\c(O)c(O)\c1=N/Cc1cc(C)cc(C)c1 | < 4.52 | – |
| CC(C)(C)/N=c1\c(O)c(O)\c1=N/Cc1c(F)cccc1F | 5.12 | – |
| N#Cc1ccc(CNc2c(NC3CCCC3)c(=O)c2=O)cc1 | 5.03 | – |
| CCC(C)(C)/N=c1\c(O)c(O)\c1=N/Cc1c(C)cccc1C | 6.08 | – |
| CC(C)(C)/N=c1\c(O)c(O)\c1=N/Cc1ccncc1 | 5.52 | – |
| CC(C)(C)/N=c1\c(O)c(O)\c1=N/Cc1ccc(F)cc1Cl | 5.85 | – |
| CC(C)(C)/N=c1\c(O)c(O)\c1=N/Cc1cccnc1 | 5.59 | – |
| CC(C)(C)/N=c1\c(O)c(O)\c1=N/Cc1ccc(F)cc1 | 5.82 | – |
| CC(C)(C)/N=c1\c(O)c(O)\c1=N/Cc1ccccn1 | 4.94 | – |
| CCC(C)(C)/N=c1\c(O)c(O)\c1=N/Cc1ccc(Cl)cc1Cl | 6.68 | – |
| C[C@@H](/N=c1\c(O)c(O)\c1=N/Cc1ccc(C#N)cc1)C(C)(C)C | 6.57 | Change [3]: -69%; Change [4]: 7% |
| CCc1cc(C#N)ccc1Nc1c(N[C@H](C)C(C)(C)C)c(=O)c1=O | – | ED20 [5]: 2.3 mg/kg; Ratio [6]: 17.7; ED50 [2]: 0.13 mg/kg |
| CCC(C)(C)Nc1c(NCc2c(C)cc(Cl)cc2Cl)c(=O)c1=O | 7.00 | ED20 [5]: 100 mg/kg; Change [3]: -82%; Change [4]: -7%; Ratio [6]: 166; ED50 [2]: 0.6 mg/kg |
| CC[C@@H](C)/N=c1\c(O)c(O)\c1=N/Cc1ccc(C#N)cc1 | 5.40 | – |
| CC[C@H](C)/N=c1\c(O)c(O)\c1=N/Cc1ccc(C#N)cc1 | 5.66 | – |
| Cc1cc(Cl)cc(Cl)c1C/N=c1\c(O)c(O)\c1=N/C(C)C(C)(C)C (stereo not drawn) | 5.01 | – |
| N#Cc1ccc(CNc2c(N)c(=O)c2=O)cc1 | < 4.52 | – |
| CC(C)(CO)/N=c1\c(O)c(O)\c1=N/Cc1ccc(C#N)cc1 | 4.67 | – |
| CC(/N=c1\c(O)c(O)\c1=N/Cc1ccc(C#N)cc1Cl)C(C)(C)C (stereo not drawn) | 6.74 | – |
| CCC(C)(C)/N=c1\c(O)c(O)\c1=N/Cc1ccc(C#N)cc1 | 5.96 | – |

| Compound | pIC50 [1] | further results |
| --- | --- | --- |
| CC(C)(C)/N=c1\c(O)c(O)\c1=N/Cc1ccc(Cl)cc1Cl | 5.89 | – |
| CCC(C)(C)/N=c1\c(O)c(O)\c1=N/Cc1c(C)cc(C#N)cc1Cl | 6.80 | – |
| CC(C)(C)/N=c1\c(O)c(O)\c1=N/Cc1ccc(C#N)cc1 | 6.57 | Change [3]: -52%; ED50 [2]: 3 mg/kg |
| CCC(C)(C)/N=c1\c(O)c(O)\c1=N/Cc1ccc(C)c(C)c1 | < 4.52 | – |
| CCC(CC)/N=c1\c(O)c(O)\c1=N/Cc1ccc(C#N)cc1 | 5.89 | – |
| CCC(C)(C)/N=c1\c(O)c(O)\c1=N/Cc1ccc(F)cc1 | 6.44 | – |
| CCC(C)(C)/N=c1\c(O)c(O)\c1=N/Cc1ccc(F)c(Cl)c1 | 6.06 | – |
| CC(C)(C)/N=c1\c(O)c(O)\c1=N/Cc1ccc(F)cc1F | 5.68 | – |
| CC(/N=c1\c(O)c(O)\c1=N/[C@H](C)C(C)(C)C)c1ccc(C#N)cc1 (stereo partly drawn) | 5.19 | – |
| CC(/N=c1/c(NC(=O)c2ccc(C#N)cc2)c(O)c1=O)C(C)(C)C (stereo not drawn) | 4.94 | – |
| CN(C)c1c(NCc2ccc(C#N)cc2)c(=O)c1=O | < 4.52 | – |
| CC(C)(C)/N=c1\c(O)c(O)\c1=N/Cc1ccc(C#N)c(Cl)c1 | 5.96 | – |
| CCc1cc(Br)ccc1C/N=c1\c(O)c(O)\c1=N/C(C)(C)C | 6.57 | – |
| N#Cc1ccc(CNc2c(NCC(F)(F)C(F)(F)F)c(=O)c2=O)cc1 | 4.84 | – |
| CN(c1c(NCc2ccc(C#N)cc2)c(=O)c1=O)C(C)(C)C | 4.74 | – |
| CCCC(=O)N(Cc1c(C)cc(Cl)cc1Cl)c1c(NC(C)(C)CC)c(=O)c1=O | – | ED50 [2]: 3.9 mg/kg |
| COc1ccc(C/N=c2\c(O)c(O)\c2=N/C(C)(C)C)cc1 | 5.32 | – |
| CCC(C)(C)/N=c1\c(O)c(O)\c1=N/Cc1c(C)cc(C)cc1C | 6.51 | – |
| CC(C)/N=c1\c(O)c(O)\c1=N/Cc1ccc(C#N)cc1 | 4.85 | – |
| CCC(C)(C)/N=c1\c(O)c(O)\c1=N/Cc1ccc(C#N)c(Cl)c1 | 6.59 | – |
| C/N=c1\c(O)c(O)\c1=N/Cc1ccc(C#N)cc1 | < 4.52 | – |
| CC(C)(C)/N=c1\c(O)c(O)\c1=N/Cc1cccc(F)c1 | 5.62 | – |
| Cc1ccc(C/N=c2\c(O)c(O)\c2=N/C(C)(C)C)c(C)c1 | 6.20 | – |
| CC1(C)Oc2ccc(OC(F)(F)F)cc2[C@@H](N2Cc3ccccc3C2=O)[C@@H]1O [CELIKALIM] | – | ED20 [5]: 0.2 mg/kg; Ratio [6]: 0.7; ED50 [2]: 0.3 mg/kg |
| C[C@](O)(C(=O)Nc1ccc(C(=O)c2ccccc2)cc1)C(F)(F)F [ZD-6169] | – | Ratio [6]: 2.9; ED50 [2]: 2.4 mg/kg |

— ChEMBL document CHEMBL1132985, “Design and SAR of novel potassium channel openers targeted for urge urinary incontinence. 2. Selective and potent benzylamino cyclobutenediones” (J Med Chem, 2000)
